Measurements reported in ChEMBL document CHEMBL2176880 (J Med Chem, 2012).

Tests used:
[1] = molecular target: T1, Metabotropic glutamate receptor 2 (Homo sapiens, UniProt Q14416); assay: Positive allosteric modulator activity at human mGlu2R expressed in CHO cells incubated for 30 mins by [35S]GTPgammaS binding assay relative to control; type: functional, cell-based
Target sequence in this assay (Q14416 19-872 limits assumed): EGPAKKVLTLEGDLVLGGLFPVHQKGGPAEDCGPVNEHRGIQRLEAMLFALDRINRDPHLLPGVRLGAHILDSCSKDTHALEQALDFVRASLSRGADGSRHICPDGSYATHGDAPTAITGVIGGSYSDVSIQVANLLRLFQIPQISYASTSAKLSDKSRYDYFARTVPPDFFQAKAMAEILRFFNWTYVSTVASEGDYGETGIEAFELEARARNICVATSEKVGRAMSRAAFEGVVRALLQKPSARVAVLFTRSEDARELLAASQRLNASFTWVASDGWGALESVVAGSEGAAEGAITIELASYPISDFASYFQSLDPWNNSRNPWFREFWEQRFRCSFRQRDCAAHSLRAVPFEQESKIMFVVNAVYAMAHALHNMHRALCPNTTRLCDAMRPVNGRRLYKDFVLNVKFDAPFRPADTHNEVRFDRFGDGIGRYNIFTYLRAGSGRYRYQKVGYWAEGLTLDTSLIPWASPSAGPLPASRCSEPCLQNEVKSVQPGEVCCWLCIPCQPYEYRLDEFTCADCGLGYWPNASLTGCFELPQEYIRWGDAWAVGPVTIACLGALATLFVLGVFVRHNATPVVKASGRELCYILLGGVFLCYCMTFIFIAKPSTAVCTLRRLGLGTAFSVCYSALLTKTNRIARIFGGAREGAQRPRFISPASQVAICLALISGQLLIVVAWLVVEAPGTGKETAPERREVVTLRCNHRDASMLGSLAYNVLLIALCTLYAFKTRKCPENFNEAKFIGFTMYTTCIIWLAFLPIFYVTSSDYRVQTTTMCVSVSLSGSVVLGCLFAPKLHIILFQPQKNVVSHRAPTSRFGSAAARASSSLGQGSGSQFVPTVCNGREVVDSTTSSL

[2] = Drug metabolism in human liver microsomes at 5 uM after 15 mins; type: ADME, Microsome; settings: read-out: Drug metabolism
Method in brief: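 Compound at 5 μM incubated 15 min with human liver microsomes; read-out is % of compound metabolized. Values are the mean of at least two experiments.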

[3] = Drug level in Swiss mouse brain at 10 mg/kg, sc administered as single dose measured 1 hr post dose; type: ADME, organism-based; parameters: dose 10 mg/kg, route subcutaneous; settings: read-out: Drug uptake
Method in brief: (§1)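 Swiss mice given a single 10 mg/kg sc dose at 1 mg/mL in 20% HP-β-CD + HCl solution, pH 4. Brain and plasma levels taken 1 h post dose. Values are geometric means of at least two runs.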

[4] = Ratio of drug level in brain to plasma in Swiss mouse at 10 mg/kg, sc administered as single dose measured 1 hr post dose; type: ADME, organism-based; parameters: dose 10 mg/kg, route subcutaneous; settings: read-out: BPR; method in brief: as §1
hERG = hERG (Homo sapiens, UniProt Q12809); assay: Inhibition of human ERG expressed in HEK293 cells at 3 uM by patch clamp assay; type: cell-based; settings: HEK293 cells expressing hERG
Method in brief: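 HEK293 cells stably expressing hERG, whole-cell currents recorded by automated patch clamp in extracellular solution (mM: 150 NaCl, 4 KCl, 1 MgCl2, 1.8 CaCl2, 10 HEPES, 5 glucose, pH 7.4). Vehicle (0.1% DMSO) applied for 5 min, then compound at 0.1, 0.3 and 3 μM, each applied twice (n = 3). Effect taken after 5 min as the mean current of three pulses; residual current compared with vehicle.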

[5] = Plasma concentration in Swiss mouse at 10 mg/kg, sc administered as single dose measured 1 hr post dose; type: ADME, organism-based; parameters: dose 10 mg/kg, route subcutaneous; method in brief: as §1
[6] = Drug metabolism in mouse liver microsomes at 5 uM after 15 mins; type: ADME, Microsome; settings: read-out: Drug metabolism
[7] = molecular target: T1, Metabotropic glutamate receptor 2; assay: Positive allosteric modulator activity at human mGlu2R expressed in CHO cells incubated for 30 mins by [35S]GTPgammaS binding assay; type: functional, cell-based
Target sequence in this assay (Q14416 whole entry): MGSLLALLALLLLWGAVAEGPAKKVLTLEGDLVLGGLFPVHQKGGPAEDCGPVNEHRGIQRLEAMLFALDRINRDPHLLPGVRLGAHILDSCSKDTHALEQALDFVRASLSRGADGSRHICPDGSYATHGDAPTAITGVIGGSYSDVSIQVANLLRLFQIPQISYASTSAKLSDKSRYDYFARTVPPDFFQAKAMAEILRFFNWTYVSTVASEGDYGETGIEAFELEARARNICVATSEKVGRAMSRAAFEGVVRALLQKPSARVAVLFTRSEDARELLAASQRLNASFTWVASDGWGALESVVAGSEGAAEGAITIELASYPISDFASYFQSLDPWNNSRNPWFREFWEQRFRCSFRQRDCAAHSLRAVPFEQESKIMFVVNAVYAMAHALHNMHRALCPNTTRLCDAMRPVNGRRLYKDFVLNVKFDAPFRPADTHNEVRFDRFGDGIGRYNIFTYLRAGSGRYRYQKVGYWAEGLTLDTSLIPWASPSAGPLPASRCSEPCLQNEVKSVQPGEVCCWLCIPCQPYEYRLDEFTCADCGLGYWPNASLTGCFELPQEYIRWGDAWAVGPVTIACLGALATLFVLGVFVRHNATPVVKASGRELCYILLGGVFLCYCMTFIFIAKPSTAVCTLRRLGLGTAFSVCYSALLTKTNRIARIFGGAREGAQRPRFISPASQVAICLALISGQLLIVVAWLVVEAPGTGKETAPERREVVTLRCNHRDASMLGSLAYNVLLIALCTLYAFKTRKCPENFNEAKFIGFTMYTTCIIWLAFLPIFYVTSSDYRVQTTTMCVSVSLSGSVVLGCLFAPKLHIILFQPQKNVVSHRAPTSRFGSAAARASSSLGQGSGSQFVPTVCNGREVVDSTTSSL

[8] = Oral bioavailability in Sprague-Dawley rat at 10 mg/kg; type: ADME, organism-based; settings: in vivo
[9] = AUC (0 to infinity) in Sprague-Dawley rat at 10 mg/kg, po; type: ADME, organism-based; parameters: time infinity, dose 10 mg/kg, route oral; settings: plasma
[10] = Volume of distribution at steady state in Sprague-Dawley rat at […], iv or 10 mg/kg, po; type: ADME, organism-based; settings: in vivo, read-out: Vdss
[11] = Cmax in Sprague-Dawley rat at […], iv or 10 mg/kg, po; type: ADME, organism-based; settings: in vivo
[12] = Clearance in Sprague-Dawley rat at […], iv; type: ADME, organism-based; parameters: dose 2.5 mg/kg, route intravenous; settings: in vivo
[13] = Tmax in Sprague-Dawley rat at […], iv or 10 mg/kg, po; type: ADME, organism-based; settings: in vivo
[14] = Half life in Sprague-Dawley rat at […], iv; type: ADME, organism-based; parameters: dose 2.5 mg/kg, route intravenous; settings: in vivo

Chain of hERG (Q12809 whole entry): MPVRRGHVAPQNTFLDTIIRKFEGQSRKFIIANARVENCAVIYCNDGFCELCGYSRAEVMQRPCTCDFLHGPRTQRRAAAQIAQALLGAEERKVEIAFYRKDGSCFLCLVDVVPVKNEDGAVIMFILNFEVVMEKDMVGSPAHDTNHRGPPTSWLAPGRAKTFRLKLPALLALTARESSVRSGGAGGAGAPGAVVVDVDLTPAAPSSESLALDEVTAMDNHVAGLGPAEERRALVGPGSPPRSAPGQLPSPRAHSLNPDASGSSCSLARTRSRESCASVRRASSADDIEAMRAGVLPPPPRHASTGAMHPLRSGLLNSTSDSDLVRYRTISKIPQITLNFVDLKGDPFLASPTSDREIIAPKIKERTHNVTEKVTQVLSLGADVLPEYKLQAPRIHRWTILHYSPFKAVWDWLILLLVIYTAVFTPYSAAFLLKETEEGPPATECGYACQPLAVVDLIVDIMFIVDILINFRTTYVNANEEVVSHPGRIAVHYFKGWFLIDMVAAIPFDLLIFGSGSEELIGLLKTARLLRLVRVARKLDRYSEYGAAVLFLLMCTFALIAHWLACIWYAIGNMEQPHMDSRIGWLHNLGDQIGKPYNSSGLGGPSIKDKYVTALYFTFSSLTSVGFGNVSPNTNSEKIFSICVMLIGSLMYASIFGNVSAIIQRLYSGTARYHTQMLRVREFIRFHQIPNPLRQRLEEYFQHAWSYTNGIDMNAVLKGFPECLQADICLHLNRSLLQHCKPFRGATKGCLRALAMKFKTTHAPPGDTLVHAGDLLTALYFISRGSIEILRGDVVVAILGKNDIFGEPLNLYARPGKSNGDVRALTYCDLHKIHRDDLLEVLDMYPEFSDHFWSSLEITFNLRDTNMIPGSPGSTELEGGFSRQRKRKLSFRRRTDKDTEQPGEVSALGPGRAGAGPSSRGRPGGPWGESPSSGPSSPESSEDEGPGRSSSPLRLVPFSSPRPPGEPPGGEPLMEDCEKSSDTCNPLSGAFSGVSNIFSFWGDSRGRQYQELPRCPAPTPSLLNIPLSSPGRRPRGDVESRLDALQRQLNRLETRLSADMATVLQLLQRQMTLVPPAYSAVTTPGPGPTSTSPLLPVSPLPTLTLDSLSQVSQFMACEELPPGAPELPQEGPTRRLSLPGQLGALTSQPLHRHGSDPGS

Compound | Emax [1] [%] | metabolised at […], 5 µM [2] [%] | concentration at 1 h [3] [µg/mL] | Kp at 1 h [4] | inhibition at 3 µM (hERG) [%] | concentration at 1 h [5] [µg/mL] | metabolised at […], 5 µM [6] [%] | EC50 [7] [µM] | bioavailability [8] [%] | AUC(0-inf) [9] [µg·h/mL] | Vd [10] [L/kg] | Cmax [11] [µg/mL] | clearance [12] [L/h/kg] | Tmax [13] [h] | half-life [14] [h]
Clc1c(N2CCC(c3ccccc3)CC2)ccn2c(CC3CC3)nnc12 | 343 | 56 | 3.83 | 1.4 | 99 | 2.66 | – | – | – | – | – | – | – | – | –
CCc1nnc2c(C#N)c(N3CCC(c4ccccc4)CC3)ccn12 | 247 | 11 | 0.135 | 0.2 | 20 | 0.672 | 7 | – | – | – | – | – | – | – | –
N#Cc1c(N2CCC(c3ccccc3)CC2)ccn2c(CC3CC3)nnc12 | 278 | 6 | – | – | – | – | 25 | – | – | – | – | – | – | – | –
N#Cc1c(N2CCC(c3ccccc3)CC2)ccn2c(CN3CCCC3)nnc12 | 240 | 38 | – | – | – | – | 88 | 1.12 | – | – | – | – | – | – | –
CCc1cnc2c(C#N)c(N3CCC(c4ccccc4)CC3)ccn12 | 225 | 74 | – | – | – | – | 82 | – | – | – | – | – | – | – | –
FC(F)(F)C1(c2ccccc2)CCN(c2ccn3c(CC4CC4)nnc3c2Cl)CC1 | 243 | 56 | – | 1.6 | 42 | – | 41 | – | 53 | 1.16 | 5.1 | 0.289 | 4.62 | 1.3 | 2.1
CCc1nnc2c(C(F)(F)F)c(N3CCC(c4ccccc4)CC3)ccn12 | 334 | 29 | – | 1.3 | 36 | – | 42 | 0.116 | 35 | 1.01 | 1.4 | 0.359 | 3.18 | 0.7 | 1.9
FC(F)(F)Cc1nnc2c(Cl)c(N3CCC(c4ccccc4)CC3)ccn12 | 300 | 13 | 2.09 | 1.8 | 71 | 1.16 | 8 | 0.055 | – | – | – | – | – | – | –
FC(F)(F)c1c(N2CCC(c3cccnc3)CC2)ccn2c(CC3CC3)nnc12 | 268 | 31 | – | – | – | – | 78 | 0.519 | – | – | – | – | – | – | –
FC(F)(F)c1c(N2CCC(F)(c3ccccc3)CC2)ccn2c(CC3CC3)nnc12 | 292 | 18 | – | – | 84 | – | 13 | – | – | – | – | – | – | – | –
FC(F)(F)c1c(N2CCc3ccccc3C2)ccn2c(CC3CC3)nnc12 | 278 | 52 | – | – | – | – | 86 | 0.149 | – | – | – | – | – | – | –
FC(F)(F)Cc1nnc2c(Cl)c(N3CCC(F)(c4ccccc4)CC3)ccn12 | 310 | 39 | – | 1.4 | 42 | – | 25 | – | 63 | 5.99 | 1.9 | 0.807 | 1.08 | 1.7 | 2.6
Fc1ccc(C2CCN(c3ccn4c(CC5CC5)nnc4c3C(F)(F)F)CC2)c(F)c1 | 306 | 2 | – | – | 91 | – | 16 | 0.01 | – | – | – | – | – | – | –
CCCc1cnc2c(C#N)c(N3CCC(c4ccccc4)CC3)ccn12 | 254 | 74 | – | – | – | – | 81 | – | – | – | – | – | – | – | –
CCCc1nnc2c(C#N)c(N3CCC(c4ccccc4)CC3)ccn12 | 272 | 25 | – | – | – | – | 40 | 0.299 | – | – | – | – | – | – | –
CCCCc1nnc2c(C(F)(F)F)c(N3CCC(c4ccccc4)CC3)ccn12 | 364 | 33 | – | – | 91 | – | 54 | – | – | – | – | – | – | – | –
FC(F)(F)c1c(N2CCC(c3ccccc3)C2)ccn2c(CC3CC3)nnc12 (racemic) | 175 | 38 | – | – | – | – | 72 | 1.23 | – | – | – | – | – | – | –
FC(F)(F)c1c(N2Cc3ccccc3C2)ccn2c(CC3CC3)nnc12 | 330 | 50 | – | – | – | – | 89 | 0.4 | – | – | – | – | – | – | –
CCc1nnc2c(Cl)c(N3CCC(c4ccccc4)CC3)ccn12 | 262 | 57 | – | – | 43 | – | 39 | 0.386 | – | – | – | – | – | – | –
N#Cc1c(N2CCC(c3ccccc3)CC2)ccn2c(CC(F)(F)F)nnc12 | 277 | 9 | – | – | 33 | – | 10 | – | – | – | – | – | – | – | –
COCc1nnc2c(C#N)c(N3CCC(c4ccccc4)CC3)ccn12 | 196 | 12 | – | – | – | – | 31 | 0.468 | – | – | – | – | – | – | –
N#Cc1c(N2CCC(c3ccccc3)CC2)ccn2c(CC(F)(F)F)cnc12 | 259 | 24 | – | – | – | – | 41 | 0.125 | – | – | – | – | – | – | –
Clc1c(N2CCN(c3ccccc3)CC2)ccn2c(CC3CC3)nnc12 | 308 | 62 | – | – | – | – | 53 | 0.944 | – | – | – | – | – | – | –
CC(C)(C)c1nnc2c(C#N)c(N3CCC(c4ccccc4)CC3)ccn12 | 207 | – | – | – | – | – | – | 1.23 | – | – | – | – | – | – | –
